SUMO1 PPI mod – modulators of human SUMO1-mediated protein-protein interactions; P63165; SUMO1 binding to a labelled peptide, TR-FRET, 1 h; inhibition, % at 20 µM; 360,000 compounds, 0.33% hits; AID 602429; in the data active means inhibition above about 37%
STEP inh – blocks human striatal-enriched tyrosine phosphatase | AID 588621 | inhibition, % at 20 µM | 360,000 compounds, 0.25% hits | recombinant STEP, OMFP fluorogenic substrate, fluorescence;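 active means inhibition at 20 µM, scaled per plate between control wells, above about 37%, limit read from the data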
Target sequence (P54829 whole entry, looked up): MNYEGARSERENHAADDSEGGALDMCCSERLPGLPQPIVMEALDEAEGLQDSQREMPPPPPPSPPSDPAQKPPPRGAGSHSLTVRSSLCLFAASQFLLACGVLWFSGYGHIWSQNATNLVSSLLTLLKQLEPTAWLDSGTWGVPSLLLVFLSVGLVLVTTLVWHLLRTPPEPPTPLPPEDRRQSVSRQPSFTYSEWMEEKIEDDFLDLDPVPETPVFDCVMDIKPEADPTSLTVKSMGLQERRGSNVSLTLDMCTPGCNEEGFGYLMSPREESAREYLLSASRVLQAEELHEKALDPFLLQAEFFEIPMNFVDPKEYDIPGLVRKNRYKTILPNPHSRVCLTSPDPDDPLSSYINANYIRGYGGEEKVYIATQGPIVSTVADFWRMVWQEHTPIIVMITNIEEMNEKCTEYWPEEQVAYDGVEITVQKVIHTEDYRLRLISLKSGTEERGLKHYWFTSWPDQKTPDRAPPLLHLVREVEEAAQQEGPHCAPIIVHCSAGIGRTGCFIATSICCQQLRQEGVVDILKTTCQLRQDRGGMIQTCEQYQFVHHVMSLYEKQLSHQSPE
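Assay system: isolated STEP enzyme / Timing: 20 min at room temperature, dark / Doses: 20 µM, 1% DMSO / Technique: fluorescence intensity, excitation 480 nm, emission 540 nm / Reagent: fluorogenic phosphatase substrate OMFP at 25 µM final / Measure: percent inhibition scaled to no-enzyme and uninhibited-enzyme controls, plate-pattern corrected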
Scp1 inh – Scp-1 (human) phosphatase inhibition; Q9GZU7; inhibition, % at 20 µM; Recombinant Scp1, phosphopeptide, malachite green phosphate absorbance; 340,000 compounds, 0.88% hits; AID 493091;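 active means inhibition above about 50% at 20 µM, limit read from the data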
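System: truncated SCP-1 phosphatase (76-261aa); medium: Tris acetate buffer pH 5.5 with MgCl2 and Tween-20; incubation: 45 min room-temperature reaction, 5 min colour, 30 min stabiliser; compound: single 20 µM dose, 1% DMSO; reagent: Phosphorylated 17-residue peptide substrate; read-out: % inhibition at 20 µM; technique: colorimetric free-phosphate detection, absorbance 630 nm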
DNMT1 inh – inhibitors of human DNMT1; P26358; DNMT1 molecular beacon, Hinp1I cleavage, fluorescence; inhibition (reported as % activation of signal), % at 10 µM; 360,000 compounds, 0.83% hits; in the data active means inhibition above about 50%
LMPTP block – LMPTP (human) inhibition; recombinant LMPTP-A, OMFP fluorogenic substrate, fluorescence intensity; inhibition, % at 20 µM; P24666; 360,000 compounds, 0.22% hits; AID 651560;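 active means compounds that cut the enzyme signal by at least half of the control window in the single-dose screen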
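Buffer or medium: Bis-Tris pH 6.0, DTT, detergent; Assay system: LMPTP-A enzyme; Quantity: 0.625 nM enzyme; Detection: endpoint fluorescence intensity; Times: 50 min dark incubation at room temperature; Controls: substrate-only low control, DMSO enzyme-plus-substrate high control; Doses: single 20 µM dose; Read-out: percent inhibition versus substrate-only and uninhibited controls; Reagent: 400 µM OMFP.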
DNMT1 interf DR – counter-screen for DNMT1 inhibitors: spectral interference, dose response | 200 tested, under 10 active | shares compounds with DNMT1 inh | molecular beacon fluorescence | IC50, µM; call rule not given here
DNMT1 inh conf – DNMT1 inhibition confirmation, single concentration | shares compounds with DNMT1 inh | DNMT1 molecular beacon HinP1I cleavage, fluorescence | inhibition, % at 10 µM | 2,300 compounds, 8% hits | AID 602385;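 active means average inhibition of at least 30% in the single-concentration confirmation test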
DNMT1 interf – counter-screen for DNMT1 inhibitors: spectral interference | activation (fluorescence interference), % at 10 µM | 2,300 compounds, 1% hits | DNMT1 molecular beacon spectral interference counterscreen, fluorescence 485/520 | shares compounds with DNMT1 inh;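 active means activation of at least 30% at 10 µM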;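 further: DNMT1 catalytic domain with a HinP1I cleavage step and a FAM/dabcyl DNA beacon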
Of the large screens only hits and unclear results are named; the others gave an inactive call (follow-up assays come after a bar, where shown). An excerpt weighted towards active compounds, which were near 1.7% of everything screened.

O=C(CSc1nccc(=O)[nH]1)NC1CCCCCCC1	none
CC(=O)Nc1ccc(S(=O)(=O)NCCSCc2ccco2)cc1	none
COc1ccc(OC)c(NC(=O)CSc2ccc(-c3cccnc3)nn2)c1	none
Nc1c(C(=O)CSc2n[nH]c(-c3ccccc3)n2)c(=O)[nH]c(=O)n1C1CC1	none
C=CCC1NS(=O)(=O)OCC1C(C)C (centres undefined)	DNMT1 inh 50 | DNMT1 inh conf inactive | DNMT1 interf inactive
COc1ccc(/C=C/C(=O)NC(=S)Nc2ccc(S(=O)(=O)N=C(N)N)cc2)cc1OC	DNMT1 inh 61 | DNMT1 inh conf inactive | DNMT1 interf inactive
COc1cccc(C2=NOC(C(=O)Nc3cc(C)on3)C2)c1 (centres undefined)	none
Cc1ccc(C)n1/N=C1/NC(=O)CS1	DNMT1 inh 90.3 | DNMT1 inh conf inactive | DNMT1 interf inactive
O=C(O)/C=C/c1cn(-c2ccccc2)nc1-c1cc2ccccc2oc1=O	none
Cn1c(=O)c2cc(S(=O)(=O)NC(C(=O)Nc3cccc(F)c3)c3ccccc3)ccc2n(C)c1=O (centres undefined)	DNMT1 inh 83 | DNMT1 inh conf inactive | DNMT1 interf inactive
COc1ccc(C2CC(c3ccccc3C(F)(F)F)=NN2c2ccc(S(N)(=O)=O)cc2)cc1 (centres undefined)	DNMT1 inh 65.1 | DNMT1 inh conf inactive | DNMT1 interf inactive
O=C(COC(=O)C1CC(=O)N(Cc2ccco2)C1)c1ccc(OC(=O)c2ccco2)cc1 (centres undefined)	Scp1 inh 81, DNMT1 inh 76 | DNMT1 inh conf inactive | DNMT1 interf inactive
O=C(O)c1ccc2c3c(cccc13)C(=O)N(c1ccccc1)C2=O	DNMT1 inh 63 | DNMT1 inh conf inactive | DNMT1 interf inactive
c1coc(-c2nc3ccccc3nc2-c2ccco2)c1	DNMT1 inh 103.0 | DNMT1 inh conf inactive | DNMT1 interf inactive
CC(C)C1OC(CCc2ccccc2)Cc2[nH][nH]c(=O)c21 (centres undefined)	none (no result: STEP inh, Scp1 inh, DNMT1 inh)
C#CCn1c(=NC(=O)c2ccc(Br)s2)sc2cccc(OC)c21	DNMT1 inh 52 | DNMT1 inh conf inactive | DNMT1 interf inactive
Cc1ccc(-n2nc3ccc(NC(=O)/C=C/c4ccco4)cc3n2)cc1	DNMT1 inh 104 | DNMT1 inh conf inactive | DNMT1 interf inactive
COc1ccc(NC(=O)CN2C(=O)NC3(CCCc4ccccc43)C2=O)c(OC)c1 (centres undefined)	none
CCN(C(=O)COC(=O)c1nccnc1N)c1cccc2ccccc12	DNMT1 inh 61 | DNMT1 inh conf inactive | DNMT1 interf inactive
Nc1ccc2c3c(cccc13)C(=O)N(c1ccccc1)C2=O	DNMT1 inh 60 | DNMT1 inh conf 146 | DNMT1 interf 115
O=C(C1=C(O)C(=O)N(c2nc3ccc(Cl)cc3s2)C1c1ccco1)c1ccco1 (centres undefined)	SUMO1 PPI mod 40, Scp1 inh 64, DNMT1 inh 90, LMPTP block 60 | DNMT1 inh conf inactive | DNMT1 interf inactive
O=C(COC(=O)Cc1ccccc1F)NC(=O)NC1CCCC1	none
Cc1cccc(NC(=O)CSCC(=O)Nc2ccccc2N2CCCCC2)c1	DNMT1 inh 94 | DNMT1 inh conf inactive | DNMT1 interf inactive
COc1ccc2c(c1)c1c(c(=O)n(-c3ccc(C)cc3)c(=O)n1CC(=O)NCC1CCCO1)n2C (centres undefined)	DNMT1 inh 98 (no result: Scp1 inh) | DNMT1 inh conf inactive | DNMT1 interf inactive
CN(Cc1ccccc1)c1ccc(C(CC(N)=O)NC(=O)Cc2ccc(Br)cc2)cc1[N+](=O)[O-] (centres undefined)	DNMT1 inh 80 | DNMT1 inh conf inactive | DNMT1 interf inactive
CCCCNC(=O)C1(C)CCCCN1C(=O)c1ccc(F)c(C)c1 (centres undefined)	none (no result: Scp1 inh)
Clc1ccccc1-c1nn2c(-c3ccccn3)nnc2s1	none
CCc1ccc(S(=O)(=O)c2nnn3c2nc(N2CCOCC2)c2ccccc23)cc1	none
Cc1ccccc1NC(=O)C(Cl)=C(Cl)Cl	none
